In assay [1] the target is Programmed cell death protein 1/Programmed cell death 1 ligand 1 (Homo sapiens, UniProt Q9NZQ7). As to the kind of experiment: Inhibition of PD1/PDL1 (unknown origin) protein-protein interaction measured after 15 mins by HTRF assay. Format: protein-complex assay. Background: Time-resolved FRET reads energy transfer from a long-lived donor to a nearby acceptor.
Assay [2] has as its system MC-38. As to the kind of experiment: Antiproliferative activity against mouse MC38 cells assessed as reduction in cell viability measured after 48 hrs by CCK8 assay. Format: functional, cell-based. The following applies: MC-38, 48 h. Put shortly: (§1)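 Cells pre-incubated 24 h at 37 °C, 5% CO2, then exposed to compounds over a concentration range in medium with 0.1% DMSO for a further 48 h at 37 °C. CCK-8 read-out as absorbance at 450 nm. IC50 taken from dose-response curves. Three independent experiments.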
(Tetrazolium assays rely on reduction of a dye to a coloured formazan, in cell work by metabolically active cells.)

For assay [3], the system named is HepG2. Put plainly: Antiproliferative activity against human HepG2 cells assessed as reduction in cell viability measured after 48 hrs by CCK8 assay. The format is functional, cell-based. The following applies: HepG2, 48 h. The method in brief: as §1
Assay [4] deals with NCM460. As to the kind of experiment: Cytotoxicity against human NCM460 cells assessed as reduction in cell viability measured after 48 hrs by CCK8 assay. Format: cell-based. The following applies: NCM460, 48 h. The method in brief: as §1
In assay [5] the test system is HEK293. Put plainly: Cytotoxicity against HEK293 cells assessed as reduction in cell viability measured after 48 hrs by CCK8 assay. Format: cell-based. The following applies: Homo sapiens, HEK293, 48 h. The method in brief: as §1
The test system of assay [6] is HeLa. Put plainly: Antiproliferative activity against human HeLa cells assessed as reduction in cell viability measured after 48 hrs by CCK8 assay. Format: functional, cell-based. Put shortly:
as §1

A short description of assay [7]: Antiproliferative activity against human A549/PTX cells assessed as reduction in cell viability measured after 48 hrs by CCK8 assay. Format: functional, cell-based. The following applies: A549/Taxol. Put shortly:
as §1

Assay [8] deals with B16-F10. Put plainly: Antiproliferative activity against mouse B16-F10 cells assessed as reduction in cell viability measured after 48 hrs by CCK8 assay. Format: functional, cell-based. The following applies: B16-F10, 48 h. Put shortly:
as §1

Assay [9] can be described thus: (§2) Inhibition of pig brain tubulin polymerization by spectrophotometric method. The format is tissue-based, Sus scrofa. The method in brief: (§3)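 Pig brain tubulin (three assembly/disassembly cycles, phosphocellulose P11 purification) mixed with compound at various concentrations in PEM buffer (100 mM PIPES, 1 mM MgCl2, 1 mM EGTA) with 1 mM GTP, 5% glycerol; polymerization read at 340 nm, 37 °C; plateau absorbance used.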

For assay [10], the species on record is Sus scrofa. The description is as §2. Format: tissue-based. Put shortly:
as §3

Assay [11] concerns the target Tubulin (Homo sapiens) (UniProt P68371+Q9H4B7+P0DPH7+P68366+Q13509+Q71U36+P04350+Q3ZCM7+P07437+P68363+Q9BQE3+Q6PEY2+Q13885+Q9BVA1+Q9BUF5). Put plainly: Disruption of microtubule network in human HepG2 cells at 5 uM measured after 24 hrs by immunofluorescence assay. Format: cell-based. Put shortly:
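HepG2 cells on glass coverslips, treated 24 h after plating for 24 h (vehicle 0.1% DMSO). Fixed 15 min in 4% formaldehyde, permeabilized 5 min in 0.2% Triton X-100, blocked 30 min in 5% BSA. Immunostained with anti-tubulin antibody, then imaged by confocal laser scanning.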

Structures are written as SMILES. Calls of active or inactive are those of the source. The rule behind the calls is not given here. Some results are limits rather than exact numbers.

Chain of Programmed cell death protein 1/Programmed cell death 1 ligand 1 (Q15116 whole entry): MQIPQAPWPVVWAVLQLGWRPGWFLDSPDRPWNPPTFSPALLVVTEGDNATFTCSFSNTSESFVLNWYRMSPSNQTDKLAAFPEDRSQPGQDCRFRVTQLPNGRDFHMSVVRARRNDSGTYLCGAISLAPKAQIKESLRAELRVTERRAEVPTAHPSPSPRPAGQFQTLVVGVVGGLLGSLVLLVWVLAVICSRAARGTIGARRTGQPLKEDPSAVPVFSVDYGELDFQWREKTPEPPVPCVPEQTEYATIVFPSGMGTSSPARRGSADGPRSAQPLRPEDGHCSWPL
Chain of Programmed cell death protein 1/Programmed cell death 1 ligand 1 (Q9NZQ7 whole entry): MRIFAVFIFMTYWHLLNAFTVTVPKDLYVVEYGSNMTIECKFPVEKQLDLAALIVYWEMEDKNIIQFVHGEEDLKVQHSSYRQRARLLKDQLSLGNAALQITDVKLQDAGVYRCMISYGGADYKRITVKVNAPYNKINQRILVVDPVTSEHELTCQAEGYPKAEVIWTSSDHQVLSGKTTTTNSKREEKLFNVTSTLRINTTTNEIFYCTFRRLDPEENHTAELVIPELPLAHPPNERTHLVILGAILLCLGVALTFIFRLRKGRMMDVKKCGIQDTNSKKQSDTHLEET

Regarding `COc1ccc(/C=C\c2cc(OC)c(OC)c(OC)c2)cc1OCc1ccc(CN2C[C@H](O)C[C@@H]2C(=O)O)cc1`, the IC50 in assay [1] is above 100 µM; in assay [2] it was above 10 µM; in assay [3], above 10 µM; in assay [4] it was above 50 µM; in assay [5], above 50 µM; in [6] it was above 10 µM. The IC50 was above 20 µM in [7] and above 10 µM in [8].

With `COc1ccc(/C=C\c2cc(OC)c(OC)c(OC)c2)cc1OCc1ccc(CN[C@H](C(=O)O)[C@H](C)O)cc1`, the IC50 is 58.6 µM in [1]; above 10 µM in assay [2]; above 10 µM in assay [3]; above 50 µM in [4]; above 50 µM in [5]; above 10 µM in [6]. In addition, the IC50 in [7] was above 20 µM; in assay [8] it was above 10 µM.

As to `COc1ccc(/C=C\c2cc(OC)c(OC)c(OC)c2)cc1O` [COMBRETASTATIN A4], the half-maximal inhibitory concentration (IC50) in assay [1] is above 100 µM; in [2], 0.08 µM; in [3], 0.59 µM; in assay [4] it was 12 µM; in assay [5], 11 µM; in assay [9], 4.31 µM. For the same compound, the IC50 in assay [6] turned out to be 0.06 µM; in assay [7], 0.62 µM; in assay [8], 0.05 µM.

Regarding `COc1ccc(/C=C\c2cc(OC)c(OC)c(OC)c2)cc1OCc1ccc(CNCCNC(C)=O)cc1`, the IC50 was 44.8 µM in [1]; 1.8 µM in assay [2]; 6.1 µM in assay [3]; 54 µM in [4]; above 50 µM in assay [5]; 60.7 µM in [9]. The IC50 in assay [6] was found to be 6.4 µM; in assay [7], 1.1 µM; in assay [8] it was 2.5 µM.

As for `COc1ccc(/C=C\c2cc(OC)c(OC)c(OC)c2)cc1OCc1ccc(CN[C@H](C(=O)O)[C@@H](C)O)cc1`, the IC50 in assay [1] is 50.7 µM; in assay [2], above 10 µM; in [3] it was above 10 µM; in assay [4] it was above 50 µM; in assay [5] it was above 50 µM; in [6] it was above 10 µM. Moreover, the IC50 is above 20 µM in assay [7] and 5.4 µM in assay [8].

`COc1ccc(/C=C\c2cc(OC)c(OC)c(OC)c2)cc1OCc1ccc(CN2CCCCC2C(=O)NCCN)cc1` (configuration not stated): the IC50 is 65.7 µM in assay [1]; above 10 µM in assay [2]; 4.8 µM in assay [3]; above 50 µM in assay [4]; above 50 µM in assay [5]; 7.3 µM in [6]. Further, the IC50 in assay [7] came out at 2.7 µM; in [8] it was 4.6 µM.

As for `CC(=O)O[C@H]1C(=O)[C@@]2(C)[C@H]([C@H](OC(=O)c3ccccc3)[C@]3(O)C[C@H](OC(=O)[C@H](O)[C@@H](NC(=O)c4ccccc4)c4ccccc4)C(C)=C1C3(C)C)[C@]1(OC(C)=O)CO[C@@H]1C[C@@H]2O`, the inhibition entry in assay [10] is “inactive”.

Take `COc1ccc(/C=C\c2cc(OC)c(OC)c(OC)c2)cc1OCc1ccc(CN2C[C@H](O)[C@@H](F)C2)cc1`: the IC50 in assay [1] was 52 µM; in [2], above 10 µM; in assay [3], 5.3 µM; in assay [4], 38 µM; in assay [5], 29 µM; in assay [6], 9.2 µM. Also, the figures for the IC50 in [7] and in assay [8] were 19.2 µM and above 10 µM, respectively.

In the case of `COc1ccc(/C=C\c2cc(OC)c(OC)c(OC)c2)cc1OCc1ccc(CN2CC[C@H](O)C2)cc1`, the half-maximal inhibitory concentration (IC50) in assay [1] was 90 µM; in assay [2], 7.2 µM; in assay [3] it was 6.6 µM; in [4] it was 51 µM; in assay [5], above 50 µM; in [6], 10.5 µM. The IC50 in assay [7] is 5.9 µM; in [8] it was above 10 µM.

For the compound `COc1ccc(/C=C\c2cc(OC)c(OC)c(OC)c2)cc1OCc1ccc(CN2CCCC[C@@H]2C(=O)O)cc1`, the IC50 in assay [1] is above 100 µM; in assay [2], above 10 µM; in assay [3], above 10 µM; in assay [4], above 50 µM; in assay [5], 42 µM; in assay [6] it was above 10 µM. In addition, the IC50 is above 20 µM in assay [7] and above 10 µM in assay [8].

For the compound `COc1ccc(/C=C\c2cc(OC)c(OC)c(OC)c2)cc1OCc1ccc(CO)cc1`, the IC50 in [1] is above 100 µM; in assay [2], 5.7 µM; in assay [3] it was 2.4 µM; in assay [4], above 50 µM; in assay [5] it was 37 µM; in assay [6] it was 7.6 µM. For the same compound, the half-maximal inhibitory concentration (IC50) in assay [7] turned out to be 12 µM; in assay [8], 6.6 µM.

`COc1ccc(/C=C\c2cc(OC)c(OC)c(OC)c2)cc1OCc1ccc(CN2CC[C@@H](O)C2)cc1`: the IC50 in [1] is above 100 µM; in assay [2] it was 6.9 µM; in assay [3] it was 6.2 µM; in [4] it was 53 µM; in [5], above 50 µM; in [6], above 10 µM. In addition, the IC50 in [7] is 8.9 µM; in assay [8], above 10 µM.

`COc1ccc(/C=C\c2cc(OC)c(OC)c(OC)c2)cc1OCc1ccc(CNCCO)cc1`: the half-inhibitory concentration (IC50) in assay [1] was 90.5 µM; in [2], 1.2 µM; in assay [3], 5.9 µM; in assay [4] it was 39 µM; in [5] it was above 50 µM; in assay [6], 4.4 µM. The IC50 in assay [7] came out at 0.8 µM; in [8], 6.6 µM.

`COc1ccc(/C=C\c2cc(OC)c(OC)c(OC)c2)cc1OCc1ccc(CNC(C)(C)C(=O)O)cc1`: the IC50 in assay [1] was above 100 µM; in assay [2], above 10 µM; in assay [3], 6.5 µM; in assay [4], above 50 µM; in assay [5] it was above 50 µM; in assay [6], above 10 µM. Besides, the IC50 in [7] was above 20 µM; in [8] it was above 10 µM.

Take `COc1ccc(/C=C\c2cc(OC)c(OC)c(OC)c2)cc1OCc1ccc(CN2CC(C(=O)O)C2)cc1`: the IC50 in [1] was 42 µM; in assay [2] it was above 10 µM; in [3] it was above 10 µM; in [4], above 50 µM; in assay [5] it was above 50 µM; in assay [6], 6.5 µM. The figures for the 50% inhibitory concentration (IC50) in [7] and in assay [8] were above 20 µM and above 10 µM, respectively.

For `COc1ccc(/C=C\c2cc(OC)c(OC)c(OC)c2)cc1OCc1ccc(CN2CC[C@H](C(=O)O)C2)cc1`, the IC50 in assay [1] was 38.6 µM; in assay [2], above 10 µM; in assay [3], 6.4 µM; in assay [4] it was above 50 µM; in assay [5], above 50 µM; in [6] it was above 10 µM. Besides, the IC50 in assay [7] was 12 µM; in assay [8] it was 7 µM.

For the compound `COc1ccc(/C=C\c2cc(OC)c(OC)c(OC)c2)cc1OCc1ccc(CN2CCCCC2C(=O)O)cc1` (configuration not stated), the half-inhibitory concentration (IC50) in assay [1] is above 100 µM; in assay [2] it was 5.4 µM; in assay [3] it was 3.1 µM; in [4] it was above 50 µM; in assay [5], above 50 µM; in assay [6] it was 14.2 µM. In addition, the IC50 in assay [7] was 10.2 µM; in [8], above 10 µM.

On to `COc1ccc(/C=C\c2cc(OC)c(OC)c(OC)c2)cc1OCc1ccc(CN2CCCCC2C(=O)NCCNC(=O)OC(C)(C)C)cc1` (configuration not stated), for which the concentration for half-maximal inhibition (IC50) in [1] was above 100 µM; in [2], 1.9 µM; in [3] it was 1.1 µM; in [4] it was 28 µM; in assay [5], 48 µM; in [9], 202 µM. The results for the IC50 in assay [6], in [7] and in assay [8] were 2 µM, 15 µM and 4.7 µM, respectively.

As to `COc1ccc(/C=C\c2cc(OC)c(OC)c(OC)c2)cc1OCc1ccc(CN2CC[C@@H](C(=O)O)C2)cc1`, the 50% inhibitory concentration (IC50) in [1] is above 100 µM; in [2], 6.3 µM; in [3] it was 2.3 µM; in [4], above 50 µM; in assay [5], 27 µM; in [9], above 200 µM. For the same compound, the figures for the IC50 in [6], in assay [7] and in [8] were 12.8 µM, above 20 µM and above 10 µM, respectively.

Take `COc1ccc(/C=C\c2cc(OC)c(OC)c(OC)c2)cc1OCc1ccc(CNCCN(C)C)cc1`: the IC50 was above 100 µM in assay [1]; 1.4 µM in assay [2]; 4.4 µM in [3]; 35 µM in assay [4]; 39 µM in assay [5]; 9.4 µM in assay [6]. In addition, the IC50 was 1.6 µM in assay [7] and above 10 µM in [8].

Turning to `COc1ccc(/C=C\c2cc(OC)c(OC)c(OC)c2)cc1OCc1ccc(CN2CCCC[C@H]2C(=O)O)cc1`, the IC50 was above 100 µM in assay [1]; above 10 µM in [2]; above 10 µM in assay [3]; above 50 µM in assay [4]; above 50 µM in assay [5]; above 200 µM in assay [9]. Besides, the results for the concentration for half-maximal inhibition (IC50) in assay [6], in [7] and in assay [8] were above 10 µM, above 20 µM and above 10 µM, respectively.

For `COc1ccc(/C=C\c2cc(OC)c(OC)c(OC)c2)cc1OCc1ccc(C=O)cc1`, the inhibition entry in assay [11] is “Active”.

One may read the IC50 as the concentration that inhibits the measured activity by half.

Values taken from ChEMBL document CHEMBL4732116, “Discovery of novel CA-4 analogs as dual inhibitors of tubulin polymerization and PD-1/PD-L1 interaction for cancer treatment” (Eur J Med Chem, 2021).
